Measurements published in article PMC3240942 (Molecular cell, 2011).
Positions count from the first letter of the chain named. Blank lines part the entries; values can stand above or below the molecule they belong to. Where no end group is shown, it is not given here.

What was measured:
[1] = target: T1, Sirt1 (Mus musculus, UniProt Q923E4); assay: Lineweaver-Burk kinetics of Sirt1; type: biochemical; settings: Sirt1 substrate/cofactor, under our reaction conditions
T1 sequence (Q923E4 1-737): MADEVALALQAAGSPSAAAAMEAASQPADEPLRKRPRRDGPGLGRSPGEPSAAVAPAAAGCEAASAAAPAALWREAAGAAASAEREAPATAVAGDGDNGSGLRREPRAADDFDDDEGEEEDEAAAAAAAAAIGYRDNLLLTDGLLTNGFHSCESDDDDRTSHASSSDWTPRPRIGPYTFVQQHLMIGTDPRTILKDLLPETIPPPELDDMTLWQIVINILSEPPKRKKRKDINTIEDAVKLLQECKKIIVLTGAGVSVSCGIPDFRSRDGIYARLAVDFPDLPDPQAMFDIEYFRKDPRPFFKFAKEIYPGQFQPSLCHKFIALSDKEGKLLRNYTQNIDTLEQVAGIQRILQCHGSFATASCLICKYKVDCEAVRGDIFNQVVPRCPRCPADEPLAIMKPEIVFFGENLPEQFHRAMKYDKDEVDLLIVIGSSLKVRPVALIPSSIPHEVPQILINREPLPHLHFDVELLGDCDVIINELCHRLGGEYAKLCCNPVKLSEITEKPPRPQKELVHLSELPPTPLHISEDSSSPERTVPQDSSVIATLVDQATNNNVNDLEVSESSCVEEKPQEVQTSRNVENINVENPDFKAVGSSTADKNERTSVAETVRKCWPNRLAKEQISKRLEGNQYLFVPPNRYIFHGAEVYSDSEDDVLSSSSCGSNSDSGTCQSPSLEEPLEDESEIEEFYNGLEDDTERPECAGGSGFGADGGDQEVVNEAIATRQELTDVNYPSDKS
Outline: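 His-Sirt1 (2 μg) was pre-incubated 5 min at room temperature in HEPES pH 7.0 buffer with mutant ESA peptide at 0, 60, 120 or 240 μM. Ac-K16 H4 fluorogenic dipeptide was varied at 500 μM NAD+, or NAD+ was varied at 100 μM substrate. Reactions ran 25 min at 37 °C and were stopped with nicotinamide developer; ex 355/em 460 nm, no-NAD+ blank subtracted. Triplicates. Kis/Kii came from a double-reciprocal noncompetitive model fit, Km from the same analysis, kcat from a Michaelis–Menten fit.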

[2] = target: T1, Sirt1; settings: 2007, cited from earlier work; for reported Sirt1 activation: ref Howitz et al., 2003, Milne et al.
[3] = system: Ac-H4 peptide; assay: Pull-down with streptavidin-immobilized Ac-H4 peptide; type: binding
Outline: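 Biotinylated peptide (mutant ESA or acetyl-H4) was bound to streptavidin agarose for 1 h at room temperature, washed, and held in PBS/1% Triton X-100. Beads (30 μl) took 2 μg GST-fused or His-tagged protein for 2 h at room temperature. Beads were washed with PBS/1% Triton/200 mM NaCl and eluted in β-ME SDS buffer at 95 °C for 10 min. Blots ran on 4–12% SDS-PAGE; biotin-only beads were the control.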

[4] = system: Lys 382 acetylated-p53 (Ac-p53); assay: Deacetylation of Lys 382 acetylated-p53 by recombinant WT/mutant Sirt1; type: biochemical, mouse Sirt1; settings: recombinant Sirt1 2 μg, acetylated GST-p53 0.2 μg, 0.5 mM NAD+, pH 7.0, 37 °C; immunoblot
Outline: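 Recombinant His-tagged WT or C-terminally truncated/point-mutant mouse Sirt1 (2 μg) incubated with acetylated GST-p53 (0.2 μg) and 0.5 mM NAD+ in 50 mM HEPES pH 7.0, 1 mM DTT, 10 mM MgCl2, 200 mM NaCl plus protease/phosphatase inhibitors. Reactions ran at 37 °C for indicated times and were stopped with SDS sample buffer. Read-out: immunoblot with acetyl-K382 p53 antibody; loading checked by Coomassie, Ponceau S or Western blot.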

[5] = system: GST-Ac-p53; assay: Pull-down of Sirt1 / core fragments with GST-Ac-p53; type: binding; settings: in vitro pull-down
Outline: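 In vitro pull-downs with GST-Ac-p53 or GST alone as negative control. Recombinant Flag-tagged full-length or ΔESA (a.a. 631-655 deleted) Sirt1 pulled down with anti-Flag, bound GST-Ac-p53 detected by GST immunoblot, and Sirt1 shown by Coomassie. Alternatively, core (a.a. 184-510) or Core-ESA with GST-Ac-p53 (2 μg each) in GST pull-down, bound core detected by Sirt1 immunoblot.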

[6] = system: Flag-p65 (NF-κB); assay: Co-immunoprecipitation of Sirt1 with Flag-p65 in Hela cells; type: cell-based; settings: V5-tagged Sirt1
Outline: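 Transient co-transfection of HeLa cells with Flag-NF-κB p65 plus V5-tagged full-length or ΔESA Sirt1. p65 was pulled down with anti-Flag, and bound Sirt1 was detected by anti-V5 immunoblot alongside input levels.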

[7] = target: T2, Sirt1 fragment F1b (the Sirtuin domain, a.a. 236-490) (mouse, UniProt Q923E4 236-490); assay: pull-down
T2 sequence (looked up): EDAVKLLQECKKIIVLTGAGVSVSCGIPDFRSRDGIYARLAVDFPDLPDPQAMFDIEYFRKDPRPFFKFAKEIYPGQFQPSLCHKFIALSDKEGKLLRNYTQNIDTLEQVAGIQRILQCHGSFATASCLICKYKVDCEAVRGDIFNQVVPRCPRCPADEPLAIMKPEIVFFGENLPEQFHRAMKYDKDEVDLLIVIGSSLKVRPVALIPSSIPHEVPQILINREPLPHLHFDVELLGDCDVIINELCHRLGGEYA

[8] = target: T3, Sirt1 deacetylase core (Core, a.a. 184-510) (mouse, UniProt Q923E4 184-510); assay: pull-down
T3 sequence (looked up): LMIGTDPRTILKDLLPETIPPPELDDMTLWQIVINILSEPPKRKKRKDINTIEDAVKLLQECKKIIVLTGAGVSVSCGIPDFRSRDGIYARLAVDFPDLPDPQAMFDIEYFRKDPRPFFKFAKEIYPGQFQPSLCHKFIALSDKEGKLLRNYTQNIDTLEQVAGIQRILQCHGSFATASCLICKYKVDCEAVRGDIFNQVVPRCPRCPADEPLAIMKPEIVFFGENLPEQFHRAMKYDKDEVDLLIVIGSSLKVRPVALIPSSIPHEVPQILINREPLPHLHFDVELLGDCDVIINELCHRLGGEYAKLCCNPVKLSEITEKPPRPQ

Molecule: O=C(Nc1ccccc1-c1cn2c(CN3CCNCC3)csc2n1)c1cnc2ccccc2n1 [SRT1720, reference compound]
reported Sirt1 activation [2]: reported to activate Sirt1

Molecule: Oc1ccc(/C=C/c2cc(O)cc(O)c2)cc1 [resveratrol, reference compound]
reported Sirt1 activation [2]: reported to activate Sirt1

Molecule: GST-ESA: ESA fused to GST (QYLFVPPNRYIFHGAEVYSDSEDDV; also: fused to GST, end not given here)
binding to Ac-H4 peptide [3]: not to either GST-ESA or GST alone

B1: AROS: Active Regulator of Sirt1 (protein, UniProt Q86WX3 1-136, looked up)
Active regulator of SIRT1: MSAALLRRGLELLAASEAPRDPPGQAKPRGAPVKRPRKTKAIQAQKLRNSAKGKVPKSALDEYRKRECRDHLRVNLKFLTRTRSTVAESVSQQILRQNRGRKACDRPVAKTKKKKAEGTVFTEEDFQKFQQEYFGS
effect on Sirt1 activity ([2]; binds to N-terminal domain of Sirt1, ref Kim et al.): activates its activity

B2: Core-ESA: ESA region attached to the deacetylase core (protein)
chain: LMIGTDPRTILKDLLPETIPPPELDDMTLWQIVINILSEPPKRKKRKDINTIEDAVKLLQECKKIIVLTGAGVSVSCGIPDFRSRDGIYARLAVDFPDLPDPQAMFDIEYFRKDPRPFFKFAKEIYPGQFQPSLCHKFIALSDKEGKLLRNYTQNIDTLEQVAGIQRILQCHGSFATASCLICKYKVDCEAVRGDIFNQVVPRCPRCPADEPLAIMKPEIVFFGENLPEQFHRAMKYDKDEVDLLIVIGSSLKVRPVALIPSSIPHEVPQILINREPLPHLHFDVELLGDCDVIINELCHRLGGEYAKLCCNPVKLSEITEKPPRPQQYLFVPPNRYIFHGAEVYSDSEDDV
modifications: left off: His tag, end not stated, kept
deacetylase activity against Ac-p53 [4]: restored deacetylase activity | binding to GST-Ac-p53 [5]: increases the deacetylase core-Ac-p53 interaction | binding to Ac-H4 peptide [3]: increases the deacetylase core-Ac-H4 interaction

B3: Core-GPDR: GPDR-mutated ESA region attached to the Core (protein)
chain: B2 chain with G341P, D347R
binding to Ac-H4 peptide [3]: interacted poorly with the Ac-H4 peptide

B4: deacetylase core: a.a. 184-510 of Sirt1 (protein)
chain: T3 sequence (looked up)
modifications: left off: His tag, end not stated, kept
deacetylase activity against Ac-p53 [4]: no catalytic activity

Further lines, with some results ahead:

Km [1]: 203 µM
Molecule: NC(=O)c1ccc[n+]([C@@H]2O[C@H](COP(=O)([O-])OP(=O)(O)OC[C@H]3O[C@@H](n4cnc5c(N)ncnc54)[C@H](O)[C@@H]3O)[C@@H](O)[C@H]2O)c1 [NAD^+, reference compound]

binding to Ac-H4 peptide [3]: Ac-H4 peptide bound to full-length Sirt1
B5: WT Sirt1: wild-type full-length Sirt1 (protein)
chain: T1 sequence (Q923E4 1-737)
modifications: left off: His tag, end not stated, kept
co-immunoprecipitation with Flag-p65 [6]: readily co-immunoprecipitated with Flag-p65

binding result [7]: binds | binding result [8]: binds
Molecule: QYLFVPPNRYIFHGAEVYSDSEDDV (peptide, UniProt Q923E4 631-655, looked up, also: biotin-tagged, position not given here) [ESA peptide (biotin-tagged peptide of the region essential for Sirt1 activity, a.a. 631-655)]
